Published values gathered from unrelated publications.
Each line is one published result; the experiments were not run side by side.
SIGMAR1: Sigma non-opioid intracellular receptor 1 (SIGMAR1, Homo sapiens, UniProt Q99720)
Oprm1: Mu-type opioid receptor (Oprm1, Mus musculus, UniProt P42866)
Nectin-4: Nectin-4 (Homo sapiens, UniProt Q96NY8)
PFF0160c: Dihydroorotate dehydrogenase (quinone), mitochondrial (PFF0160c, Plasmodium falciparum, UniProt Q08210)

SMILES	target	observed	mode	method	endpoint	result
COc1ccc(CN2CCN(Cc3ccccc3)CC2)cc1	SIGMAR1	ligand displacement		radioligand	Ki	13.8 nM
O=C(N[C@H]1C=C[C@@]2(O)[C@H]3Cc4ccc(O)c5c4[C@@]2(CCN3CC2CC2)[C@H]1O5)c1c[nH]c2cccnc12	Oprm1	ligand displacement		radioligand	Ki	0.56 nM
CCCC[C@@H]1NC(=O)[C@H](Cc2ccc(O)cc2)NC(=O)[C@@H]2CCCN2C(=O)[C@H](CC(=O)O)NC(=O)[C@H](C)NC(=O)[C@H](Cc2ccccc2)NC(=O)[C@@H]2CSCCC(=O)N3CN(CN(C3)C(=O)CCSC[C@@H](C(=O)N[C@@H](C)C(N)=O)NC1=O)C(=O)CCSC[C@H](NC(C)=O)C(=O)N[C@@H](CC(C)(C)C)C(=O)N1CCC[C@H]1C(=O)N[C@@H](CCC(=O)O)C(=O)N[C@H](CCCCNC(=O)CCc1cn(CCOCCOCCOCCOCCOCCC(=O)NCCCC[C@H]3NC(=O)[C@H](Cc4cccc5ccccc45)NC(=O)[C@@H]4CCCN4C(=O)[C@@H](NC(C)=O)CSCCC(=O)N4CN5CN(C4)C(=O)CCSC[C@H](NC3=O)C(=O)N[C@@H](CCSC)C(=O)N[C@@H](CCCCNC(=N)N)C(=O)N[C@@H](CCC(=O)O)C(=O)N[C@@H](Cc3c[nH]c4ccccc34)C(=O)N[C@@H](CO)C(=O)N[C@@H]([C@@H](C)O)C(=O)N3CCC[C@H]3C(=O)N3C[C@H](O)C[C@H]3C(=O)N[C@@H](Cc3c[nH]c4ccccc34)C(=O)N[C@H](C(N)=O)CSCCC5=O)nn1)C(=O)N1CCC[C@H]1C(=O)N[C@@H](Cc1ccc(O)cc1)C(=O)N2	Nectin-4	binding		SPR	Kd	1.8 nM
O=C(N[C@H]1C=C[C@@]2(O)[C@H]3Cc4ccc(O)c5c4[C@@]2(CCN3CC2CC2)[C@H]1O5)c1c[nH]c2ncccc12	Oprm1	ligand displacement		radioligand	Ki	1.14 nM
C[C@@H]1CN(c2ccc(O)c(NS(=O)(=O)c3ccc(-c4ccco4)cc3)c2)C[C@H](C)N1	Dihydroorotate dehydrogenase (quinone), mitochondrial (PFF0160c, Plasmodium falciparum, UniProt Q08210, E182D)	enzyme activity	inhibitor	absorbance	IC50	4020 nM
CCCC[C@@H]1NC(=O)[C@H](Cc2ccc(O)cc2)NC(=O)[C@@H]2CCCN2C(=O)[C@H](CC(=O)O)NC(=O)[C@H](C)NC(=O)[C@H](Cc2ccccc2)NC(=O)[C@@H]2CSCCC(=O)N3CN(CN(C3)C(=O)CCSC[C@@H](C(=O)N[C@@H](CNC(=O)CCc3cn(CCOCCOCCOCCOCCOCCOCCOCCOCCOCCOCCNC(=O)N[C@H]4CSCCC(=O)N5CN6CN(C5)C(=O)CCSC[C@H](NC(=O)[C@@H](CC(=O)O)NC(=O)[C@H](Cc5cccc7ccccc57)NC(=O)[C@@H]5CCCN5C4=O)C(=O)N[C@@H](CCSC)C(=O)N[C@@H](CCCCNC(=N)N)C(=O)N[C@@H](CC(=O)O)C(=O)N[C@@H](Cc4c[nH]c5ccccc45)C(=O)N[C@@H](CO)C(=O)N[C@@H]([C@@H](C)O)C(=O)N4CCC[C@H]4C(=O)N4C[C@H](O)C[C@H]4C(=O)N[C@@H](Cc4c[nH]c5ccccc45)C(=O)N[C@H](C(N)=O)CSCCC6=O)nn3)C(N)=O)NC1=O)C(=O)CCSC[C@H](NC(=O)[C@H](C)NC(C)=O)C(=O)N[C@@H]([C@@H](C)CC)C(=O)N[C@@H](CCC(=O)O)C(=O)N[C@@H](CCC(=O)O)C(=O)NCC(=O)N[C@@H](CCC(N)=O)C(=O)N[C@@H](Cc1ccc(O)cc1)C(=O)N2	Nectin-4	binding		SPR	Kd	1.7 nM
O=C(N[C@@H]1C=C[C@@]2(O)[C@H]3Cc4ccc(O)c5c4[C@@]2(CCN3CC2CC2)[C@H]1O5)c1n[nH]c2ccccc12	Oprm1	ligand displacement		radioligand	Ki	0.32 nM
CCCC[C@@H]1NC(=O)[C@H](Cc2ccc(O)cc2)NC(=O)[C@@H]2CCCN2C(=O)[C@H](CC(=O)O)NC(=O)[C@H](C)NC(=O)[C@H](Cc2ccccc2)NC(=O)[C@@H]2CSCCC(=O)N3CN(CN(C3)C(=O)CCSC[C@H](NC(C)=O)C(=O)N[C@@H](CC(C)(C)C)C(=O)N[C@@H](CCC(=O)O)C(=O)N[C@@H](CCC(=O)O)C(=O)N[C@H](CCCCNC(=O)CCc3cn(CCOCCOCCOCCOCCOCCC(=O)N[C@H]4CSCCC(=O)N5CN6CN(C5)C(=O)CCSC[C@H](NC(=O)[C@@H](CC(=O)O)NC(=O)[C@H](Cc5cccc7ccccc57)NC(=O)[C@@H]5CCCN5C4=O)C(=O)N[C@@H](CCSC)C(=O)N[C@@H](CCCCNC(=N)N)C(=O)N[C@@H](CC(=O)O)C(=O)N[C@@H](Cc4c[nH]c5ccccc45)C(=O)N[C@@H](CO)C(=O)N[C@@H]([C@@H](C)O)C(=O)N4CCC[C@H]4C(=O)N4C[C@H](O)C[C@H]4C(=O)N[C@@H](Cc4c[nH]c5ccccc45)C(=O)N[C@H](C(N)=O)CSCCC6=O)nn3)C(=O)N3CCC[C@H]3C(=O)N[C@@H](Cc3ccc(O)cc3)C(=O)N2)C(=O)CCSC[C@@H](C(N)=O)NC1=O	Nectin-4	binding		SPR	Kd	1.7 nM
CCOC(=O)c1cn(CC)c2cc(N3CCCCCC3)c(F)cc2c1=O	PFF0160c	enzyme activity	inhibitor	absorbance	IC50	> 10000 nM
FC(F)(F)c1ccc2c(c1)N(CCCN1CCN(CCCl)CC1)c1ccccc1S2	SIGMAR1	ligand displacement		radioligand	Ki	580 nM
CCn1c(-c2ccccc2)cc2nnc3ccccc3c21	PFF0160c	enzyme activity	inhibitor	absorbance	IC50	458 nM
O=C(N[C@@H]1C=C[C@@]2(O)[C@H]3Cc4ccc(O)c5c4[C@@]2(CCN3CC2CC2)[C@H]1O5)c1c[nH]c2ccncc12	Oprm1	ligand displacement		radioligand	Ki	0.94 nM
CCCCOc1ccccc1C(=O)NCc1csc(-c2ccccc2)n1	PFF0160c	enzyme activity	inhibitor	absorbance	IC50	421 nM
Cc1c(-c2ccccc2)oc2c(C(=O)OCCN3CCCCC3)cccc2c1=O	SIGMAR1	ligand displacement		radioligand	Ki	> 10000 nM
CCCC[C@@H]1NC(=O)[C@H](Cc2ccc(O)cc2)NC(=O)[C@@H]2CCCN2C(=O)[C@H](CC(=O)O)NC(=O)[C@H](C)NC(=O)[C@H](Cc2ccccc2)NC(=O)[C@@H]2CSCCC(=O)N3CN(CN(C3)C(=O)CCSC[C@@H](C(=O)N[C@@H](C)C(N)=O)NC1=O)C(=O)CCSC[C@H](NC(C)=O)C(=O)N[C@@H](CC(C)(C)C)C(=O)N1CCC[C@H]1C(=O)N[C@@H](CCC(=O)O)C(=O)N[C@H](CCCCNC(=O)CCc1cn(CCOCCOCCOCCOCCOCCC(=O)N[C@H]3CSCCC(=O)N4CN5CN(C4)C(=O)CCSC[C@H](NC(=O)CNC(=O)[C@H](Cc4ccccc4)NC(=O)[C@@H]4CCCN4C3=O)C(=O)N[C@@H](CCSC)C(=O)N[C@@H](CCCCNC(=N)N)C(=O)N[C@@H](CC(=O)O)C(=O)N[C@@H](Cc3c[nH]c4ccccc34)C(=O)N[C@@H](CO)C(=O)N[C@@H]([C@@H](C)O)C(=O)N3CCC[C@H]3C(=O)N3C[C@H](O)C[C@H]3C(=O)N[C@@H](Cc3c[nH]c4ccccc34)C(=O)N[C@H](C(N)=O)CSCCC5=O)nn1)C(=O)N1CCC[C@H]1C(=O)N[C@@H](Cc1ccc(O)cc1)C(=O)N2	Nectin-4	binding		SPR	Kd	14 nM
